Source: ChEMBL document CHEMBL1143073, “Benzoic acid derivatives, acetophenones, and anti-inflammatory constituents from Melicope semecarpifolia” (J Nat Prod, 2008)
Converted amounts (≈) assume the structure as drawn. The source made the active and inactive calls. The rule behind the calls is not given here.

Tests used:
[1] = Antiinflammatory activity in human neutrophils assessed as inhibition of fMet-Leu-Phe/Cytochalasin B-induced elastase release at 10 ug/mL; assay type: functional, cell-based; conditions: Neutrophil
Procedure, shortened: (§1)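 Human volunteer neutrophils (6 × 10^5/mL) prepared by dextran sedimentation, Ficoll Hypaque gradient and hypotonic lysis, kept in Ca2+-free HBSS pH 7.4 at 4 °C. Elastase substrate MeO-Suc-Ala-Ala-Pro-Val-p-nitroanilide 100 µM added; cells equilibrated 2 min at 37 °C, drug 5 min, then fMLP 100 nM/cytochalasin B 0.5 µg/mL stimulation. Absorbance at 405 nm monitored continuously; n = 4.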

[2] = Antiinflammatory activity in human neutrophils assessed as inhibition of fMet-Leu-Phe/Cytochalasin B-induced superoxide anion generation; assay type: functional, cell-based; conditions: Neutrophil
Procedure, shortened: (§2)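 Neutrophils isolated from venous blood of healthy adult volunteers (20–28 years) by dextran sedimentation, Ficoll Hypaque centrifugation and hypotonic erythrocyte lysis, >98% viable, held in Ca2+-free HBSS pH 7.4 at 4 °C. Cells given 0.5 mg/mL ferricytochrome c and 1 mM Ca2+, 37 °C 2 min, drug 5 min, cytochalasin B 1 µg/mL 3 min, then fMLP 100 nM 10 min. SOD-inhibitable (100 U/mL) reduction at 550 nm; n = 4.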

Neutrophil [3] = test: Antiinflammatory activity in human neutrophils assessed as inhibition of elastase release at 10 ug/mL; assay type: functional, cell-based
Procedure, shortened: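 Neutrophils from venous blood of healthy adult volunteers, isolated by dextran sedimentation, Ficoll Hypaque centrifugation and hypotonic erythrocyte lysis, kept in Ca2+-free HBSS pH 7.4 at 4 °C. Cells (6 × 10^5/mL) with MeO-Suc-Ala-Ala-Pro-Val-p-nitroanilide (100 µM), 2 min at 37 °C, drug 5 min, then fMLP (100 nM)/cytochalasin B (0.5 µg/mL). A405 monitored continuously. Percent inhibition, mean ± SEM, n = 4.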

Neutrophil [4] = test: Antiinflammatory activity in human neutrophils assessed as inhibition of superoxide anion generation at 10 ug/mL; assay type: functional, cell-based
Procedure, shortened: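 Healthy-volunteer neutrophils (dextran/Ficoll isolation, Ca2+-free HBSS pH 7.4) supplemented with 0.5 mg/mL ferricytochrome c and 1 mM Ca2+. Equilibrated 2 min at 37 °C, drug 5 min, cytochalasin B 1 µg/mL 3 min, then fMLP 100 nM 10 min. SOD-inhibitable ferricytochrome c reduction read at 550 nm with stirring, difference ± SOD (100 U/mL). Percent inhibition, n = 4.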

[5] = Antiinflammatory activity in human neutrophils assessed as inhibition of fMet-Leu-Phe/Cytochalasin B-induced elastase release; assay type: functional, cell-based; conditions: Neutrophil; procedure, shortened: as §1
[6] = Antiinflammatory activity in human neutrophils assessed as inhibition of fMet-Leu-Phe/Cytochalasin B-induced superoxide anion generation at 10 ug/mL; assay type: functional; conditions: Neutrophil; procedure, shortened: as §2

| Structure (SMILES) | inhibition at 10 µg/mL [1] | IC50 [2] | IC50 [5] | also measured |
| --- | --- | --- | --- | --- |
| CC(=O)c1c(OC/C=C(\C)CCC=C(C)C)cc(O)c(C(=O)O)c1O | 46.1% | 8.02 µg/mL |  |  |
| CC(=O)c1c(O)cc(O)cc1OC/C=C(\C)CCC=C(C)C |  |  |  | Activity (Neutrophil [3]): Active; Activity (Neutrophil [4]): Active |
| COc1cc(O)c2c(=O)c(OC)c(-c3ccc(O)c(OC)c3)oc2c1 [PACHYPODOL] |  | 1 µg/mL | 0.99 µg/mL (≈ 2.88 µM) |  |
| O=S(=O)(F)Cc1ccccc1 [PHENYLMETHYLSULFONYLFLUORIDE] |  |  |  | IC50 [1]: 35.7 µM |
| CC(C)=CCC/C(C)=C/COc1cc(O)cc(O)c1C(=O)CO |  | 0.73 µg/mL | 0.6 µg/mL (≈ 1.87 µM) |  |
| CC(C)=CCC/C(C)=C/COc1cc(O)c(C(=O)CO)c(O)c1 |  | 3.75 µg/mL | 0.91 µg/mL (≈ 2.84 µM) |  |
| CC(=O)c1c(O)cc(OC/C=C(\C)CCC=C(C)C)c2c1OC(C)(C)C=C2 | 27.4% |  |  | inhibition at 10 µg/mL [6]: 21.4% |
| CC(=O)c1c(O)cc(OC/C=C(\C)CCC=C(C)C)c2c1OC(C)(C)[C@H](O)C2 | 28.7% |  |  | inhibition at 10 µg/mL [6]: 30.6% |
| COc1cc(O)c2c(=O)c(OC)c(-c3ccc(O)cc3)oc2c1 [KUMATAKENIN] |  | 1.2 µg/mL | 0.7 µg/mL (≈ 2.23 µM) |  |
| COc1cc(O)c2c(=O)c(OC)c(-c3ccc(OC)c(OC)c3)oc2c1 [RETUSIN] |  | 1.43 µg/mL | 1.69 µg/mL (≈ 4.72 µM) |  |
| c1ccc2c(c1)[I+]c1ccccc1-2 [DIPHENYLENEIODONIUM] |  | 0.52 µM |  |  |
| CC(=O)c1c(O)cc(OC/C=C(\C)CCC=C(C)C)c2c1OC(C)(CCC=C(C)C)C=C2 (stereo unspecified) | 26.6% |  |  | inhibition at 10 µg/mL [6]: 23.2% |
| CC[C@H](CC[C@@H](C)[C@H]1CC[C@H]2[C@@H]3C(=O)C=C4C[C@@H](O)CC[C@]4(C)[C@H]3CC[C@]12C)C(C)C | 7.48% |  |  | inhibition at 10 µg/mL [6]: 22.6% |
| CC(=O)c1c(O)cc(OC/C=C(\C)CCC=C(C)C)c(C(=O)O)c1O |  | 6.62 µg/mL | 5.79 µg/mL (≈ 16.6 µM) |  |
